Data: ChEMBL document CHEMBL2021899, “Anti-AIDS agents 89. Identification of DCX derivatives as anti-HIV and chemosensitizing dual function agents to overcome P-gp-mediated drug resistance for AIDS therapy” (Bioorg Med Chem Lett, 2012)

Columns and labels:
KB [1] = assay: Cytotoxicity against human KB cells at 4 uM after 48 hrs by SRB assay; assay type: functional
KB [2] = assay: Ratio of GI50 for human vincristine-resistance KB cells to GI50 for wild type human KB cells; assay type: functional
[3] = Cytotoxicity against human TZM-bl cells after 48 hrs by CytoTox-GloTM assay; assay type: cell-based
KB [4] = assay: Reversal of p-glycoprotein-mediated multidrug resistance in human vincristine-resistance KB cells assessed as potentiation of vincristine-induced cytotoxicity at 4 uM after 48 hrs by SRB assay; assay type: cell-based
Outline: (§1)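 Vincristine-resistant, P-gp over-expressing KB-vin cells were exposed to vincristine alone or with co-treatment by the test agent, with verapamil as positive control. Vincristine GI50 was read by SRB assay. Fold value = GI50 (vincristine alone) / GI50 (vincristine + test agent). At least three independent experiments.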

[5] = system: Human immunodeficiency virus; assay: Antiviral activity against HIV/NL4-3 infected in human TZM-bl cells assessed as inhibition of viral replication after 48 hrs by luciferase reporter gene assay; assay type: functional, organism-based; conditions: Human immunodeficiency virus 1, NL4-3, TZM-bl
[6] = molecular target: ATP-dependent translocase ABCB1 (Homo sapiens, UniProt P08183); assay: Inhibition of p-glycoprotein-mediated doxorubicin efflux in human KB cells assessed as doxorubicin accumulation preincubated for 1 hr prior doxorubicin addition measured after 3 hrs by fluorometric assay; assay type: cell-based
Chain of ATP-dependent translocase ABCB1 (P08183 whole entry): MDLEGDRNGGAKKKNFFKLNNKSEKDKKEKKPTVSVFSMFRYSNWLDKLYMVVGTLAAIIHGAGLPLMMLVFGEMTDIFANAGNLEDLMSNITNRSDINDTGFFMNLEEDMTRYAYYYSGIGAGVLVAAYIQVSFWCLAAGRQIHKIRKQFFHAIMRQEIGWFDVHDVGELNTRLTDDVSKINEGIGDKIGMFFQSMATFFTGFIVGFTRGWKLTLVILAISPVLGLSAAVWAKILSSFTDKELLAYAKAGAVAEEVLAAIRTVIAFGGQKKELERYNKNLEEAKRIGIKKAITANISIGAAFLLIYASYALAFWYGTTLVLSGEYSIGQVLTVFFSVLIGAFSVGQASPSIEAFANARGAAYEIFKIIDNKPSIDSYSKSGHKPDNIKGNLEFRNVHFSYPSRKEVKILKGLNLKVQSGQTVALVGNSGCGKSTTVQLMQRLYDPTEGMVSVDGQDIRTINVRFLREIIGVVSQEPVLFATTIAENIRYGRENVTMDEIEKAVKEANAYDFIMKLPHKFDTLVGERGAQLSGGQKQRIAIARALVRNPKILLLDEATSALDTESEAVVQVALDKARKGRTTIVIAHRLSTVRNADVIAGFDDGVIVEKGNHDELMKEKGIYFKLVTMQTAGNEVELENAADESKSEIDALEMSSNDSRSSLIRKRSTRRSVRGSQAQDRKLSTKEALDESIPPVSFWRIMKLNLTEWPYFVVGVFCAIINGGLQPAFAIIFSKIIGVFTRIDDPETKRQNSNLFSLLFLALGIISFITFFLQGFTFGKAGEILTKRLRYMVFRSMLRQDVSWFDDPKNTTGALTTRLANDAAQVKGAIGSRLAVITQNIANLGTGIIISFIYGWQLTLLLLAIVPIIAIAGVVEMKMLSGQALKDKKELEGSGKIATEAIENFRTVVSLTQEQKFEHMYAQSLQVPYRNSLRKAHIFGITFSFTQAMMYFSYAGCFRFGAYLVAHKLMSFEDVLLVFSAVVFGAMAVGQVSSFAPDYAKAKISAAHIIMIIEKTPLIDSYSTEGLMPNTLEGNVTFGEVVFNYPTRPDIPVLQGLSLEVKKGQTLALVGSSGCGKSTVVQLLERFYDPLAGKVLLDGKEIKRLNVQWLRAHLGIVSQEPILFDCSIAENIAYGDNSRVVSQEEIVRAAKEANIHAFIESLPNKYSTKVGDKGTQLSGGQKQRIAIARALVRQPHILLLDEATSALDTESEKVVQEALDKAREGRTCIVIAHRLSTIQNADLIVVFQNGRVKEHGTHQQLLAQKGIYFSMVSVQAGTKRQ
Outline: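 KB-vin cells were seeded at 5 × 10³ per well and grown 72 h at 37 °C in 5% CO2, then washed. They were pretreated with sample or vehicle for 1 h, then doxorubicin was added to 10 final and incubated 3 h. Cells were washed in ice-cold PBS and lysed in 1% SDS/PBS; fluorescence was read at Ex 488/Em 580 nm. Value = fluorescence with compound / without, after control subtraction. Verapamil served as positive control.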

KB [7] = assay: Reversal of p-glycoprotein-mediated multidrug resistance in human vincristine-resistance KB cells assessed as potentiation of vincristine-induced cytotoxicity at 4 uM after 48 hrs by SRB assay relative to verapamil; assay type: cell-based; outline: as §1

Row | SMILES | GI50 (KB [1]) | RatioGI50 (KB [2]) | IC50 [3] | fold change (FC) (KB [4]) | EC50 [5] | inhibition (INH) [6] | fold change (FC) (KB [7])
1 | CC[C@]1(O)C[C@H]2CN(CCc3c([nH]c4ccccc34)[C@@](C(=O)OC)(c3cc4c(cc3OC)N(C=O)[C@H]3[C@@](O)(C(=O)OC)[C@H](OC(C)=O)[C@]5(CC)C=CCN6CC[C@]43[C@@H]65)C2)C1 [VINCRISTINE] | 2 nM | 1320 | – | – | – | – | –
2 | CC1(C)Oc2cc(O)c3c(=O)c4ccccc4oc3c2[C@@H](OC(=O)[C@@]23CCC(C)(C(=O)O2)C3(C)C)[C@H]1OC(=O)[C@@]12CCC(C)(C(=O)O1)C2(C)C | – | – | > 10000 nM | < 24 | – | – | –
3 | Cc1cc(=O)c2c(C)cc3c(c2o1)[C@@H](OC(=O)[C@@]12CCC(C)(C(=O)O1)C2(C)C)[C@@H](OC(=O)[C@@]12CCC(C)(C(=O)O1)C2(C)C)C(C)(C)O3 | – | – | > 10000 nM | 910 | 36 nM | Active | 20
4 | COc1cc2c(c3oc4cc(Br)ccc4c(=O)c13)[C@@H](OC(=O)[C@@]13CCC(C)(C(=O)O1)C3(C)C)[C@@H](OC(=O)[C@@]13CCC(C)(C(=O)O1)C3(C)C)C(C)(C)O2 | – | – | > 10000 nM | 264 | – | – | –
5 | COc1cc2c(c3oc4ccccc4c(=O)c13)[C@@H](OC(=O)[C@@]13CCC(C)(C(=O)O1)C3(C)C)[C@@H](OC(=O)[C@@]13CCC(C)(C(=O)O1)C3(C)C)C(C)(C)O2 | – | – | > 10000 nM | 776 | 63 nM | Active | –
6 | COc1cc2c(c3oc4c(F)cccc4c(=O)c13)[C@@H](OC(=O)[C@@]13CCC(C)(C(=O)O1)C3(C)C)[C@@H](OC(=O)[C@@]13CCC(C)(C(=O)O1)C3(C)C)C(C)(C)O2 | – | – | > 10000 nM | 880 | 230 nM | – | –
7 | COc1ccc2c(=O)c3c(OC)cc4c(c3oc2c1)[C@@H](OC(=O)[C@@]12CCC(C)(C(=O)O1)C2(C)C)[C@@H](OC(=O)[C@@]12CCC(C)(C(=O)O1)C2(C)C)C(C)(C)O4 | – | – | > 10000 nM | 98 | 362 nM | – | –
8 | COc1cc2c(c3oc4ccc(F)cc4c(=O)c13)[C@@H](OC(=O)[C@@]13CCC(C)(C(=O)O1)C3(C)C)[C@@H](OC(=O)[C@@]13CCC(C)(C(=O)O1)C3(C)C)C(C)(C)O2 | – | – | > 10000 nM | 1150 | 100 nM | – | 20
9 | COc1cc2c(c3oc4c(C)cccc4c(=O)c13)[C@@H](OC(=O)[C@@]13CCC(C)(C(=O)O1)C3(C)C)[C@@H](OC(=O)[C@@]13CCC(C)(C(=O)O1)C3(C)C)C(C)(C)O2 | – | – | > 10000 nM | 1100 | 1520 nM | – | 20
10 | Cc1cc(=O)c2ccc3c(c2o1)[C@@H](OC(=O)[C@@]12CCC(C)(C(=O)O1)C2(C)C)[C@@H](OC(=O)[C@@]12CCC(C)(C(=O)O1)C2(C)C)C(C)(C)O3 | – | – | > 10000 nM | 88 | 100 nM | – | –
11 | COc1cccc2c(=O)c3c(OC)cc4c(c3oc12)[C@@H](OC(=O)[C@@]12CCC(C)(C(=O)O1)C2(C)C)[C@@H](OC(=O)[C@@]12CCC(C)(C(=O)O1)C2(C)C)C(C)(C)O4 | – | – | > 10000 nM | 1020 | – | – | 20
12 | COc1c(Br)c2c(c3oc4ccccc4c(=O)c13)[C@@H](OC(=O)[C@@]13CCC(C)(C(=O)O1)C3(C)C)[C@@H](OC(=O)[C@@]13CCC(C)(C(=O)O1)C3(C)C)C(C)(C)O2 | – | – | > 10000 nM | 1650 | – | – | 20
13 | CC1(C)Oc2ccc3c(=O)c4ccccc4oc3c2[C@@H](OC(=O)[C@@]23CCC(C)(C(=O)O2)C3(C)C)[C@H]1OC(=O)[C@@]12CCC(C)(C(=O)O1)C2(C)C | – | – | > 10000 nM | 1260 | 308 nM | – | 20
14 | COc1cc(C)c2c(=O)c3c(OC)cc4c(c3oc2c1)[C@@H](OC(=O)[C@@]12CCC(C)(C(=O)O1)C2(C)C)[C@@H](OC(=O)[C@@]12CCC(C)(C(=O)O1)C2(C)C)C(C)(C)O4 | – | – | > 10000 nM | 518 | 140 nM | – | –
15 | COc1ccc(CCN(C)CCCC(C#N)(c2ccc(OC)c(OC)c2)C(C)C)cc1OC (stereo unspecified) | – | – | – | 60 | – | – | –
16 | COc1cc2c(c3oc4cc(C)ccc4c(=O)c13)[C@@H](OC(=O)[C@@]13CCC(C)(C(=O)O1)C3(C)C)[C@@H](OC(=O)[C@@]13CCC(C)(C(=O)O1)C3(C)C)C(C)(C)O2 | – | – | > 10000 nM | 352 | 95 nM | – | –
17 | COc1cc2c(c3oc4ccc(C)cc4c(=O)c13)[C@@H](OC(=O)[C@@]13CCC(C)(C(=O)O1)C3(C)C)[C@@H](OC(=O)[C@@]13CCC(C)(C(=O)O1)C3(C)C)C(C)(C)O2 | – | – | > 10000 nM | 388 | 65 nM | – | –
18 | CCc1cc(=O)c2c(C)cc3c(c2o1)[C@@H](OC(=O)[C@@]12CCC(C)(C(=O)O1)C2(C)C)[C@@H](OC(=O)[C@@]12CCC(C)(C(=O)O1)C2(C)C)C(C)(C)O3 | – | – | > 10000 nM | 677 | 100 nM | Active | –
19 | CCc1cc(=O)c2ccc3c(c2o1)[C@@H](OC(=O)[C@@]12CCC(C)(C(=O)O1)C2(C)C)[C@@H](OC(=O)[C@@]12CCC(C)(C(=O)O1)C2(C)C)C(C)(C)O3 | – | – | > 10000 nM | 132 | 70 nM | – | –
20 | COc1cc2c(c3oc4cccc(C)c4c(=O)c13)[C@@H](OC(=O)[C@@]13CCC(C)(C(=O)O1)C3(C)C)[C@@H](OC(=O)[C@@]13CCC(C)(C(=O)O1)C3(C)C)C(C)(C)O2 | – | – | > 10000 nM | 1390 | 150 nM | – | 20
21 | COc1ccc2oc3c4c(cc(OC)c3c(=O)c2c1)OC(C)(C)[C@H](OC(=O)[C@@]12CCC(C)(C(=O)O1)C2(C)C)[C@@H]4OC(=O)[C@@]12CCC(C)(C(=O)O1)C2(C)C | – | – | > 10000 nM | 343 | 121 nM | – | –
